Rows were chosen to be rich in hits. Some 1.2% of all compounds tested hit in one or more screens of this group.
Furin inh – human furin inhibition; AID 463115; P09958; inhibition, % at 20 µM or 30 µM; purified furin, fluorogenic substrate cleavage; 220,000 tested, 0.061% active; in the data active = inhibition above about 25%
KLK5 inh – blocks human kallikrein 5 protease activity; 210,000 tested, 0.59% active; Q9Y337; recombinant hK5, fluorogenic AMC substrate cleavage; inhibition, % at 5 µM;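 active = inhibition of 40% or more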
Target sequence (Q9Y337 67-293 limits assumed): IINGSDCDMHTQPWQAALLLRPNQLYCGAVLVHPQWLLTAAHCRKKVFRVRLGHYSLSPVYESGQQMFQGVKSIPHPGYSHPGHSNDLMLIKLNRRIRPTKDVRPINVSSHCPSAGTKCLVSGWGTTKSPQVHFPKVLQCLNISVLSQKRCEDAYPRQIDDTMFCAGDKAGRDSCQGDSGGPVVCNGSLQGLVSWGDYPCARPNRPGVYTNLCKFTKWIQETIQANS
FXIIa inh – inhibitors of human coagulation factor XIIa | P00748 | purified FXIIa, Boc-QGR-AMC fluorogenic substrate, 2 h | inhibition, % at 5 µM | 220,000 tested, 0.3% active | AID 800; in the data active = inhibition above about 40%
FXIa inh 1536 – inhibitors of human coagulation factor XIa; P03951; 220,000 tested, 0.14% active; purified FXIa, Boc-Glu-Ala-Arg-AMC fluorogenic substrate; inhibition, % at 5 µM; AID 798;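 active = inhibition of at least 40%; inactive = inhibition below 40%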;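 also: fluorescence of freed AMC excited at 355 nm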
PERK inh – human PERK inhibition, primary cell-based screen; AID 1416; inhibition, % at 5.6 µM; Q9NZJ5; 220,000 tested, 0.17% active; CHO PERK-DD fusion, SEAP luminescence translation reporter;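 active = inhibition above the mean inhibition of all tested compounds plus 3 SD, set separately per screening campaign, cut at about 2.9% in these data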;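 also: PERK kinase domain activated by AP20187 dimerizer at 100 nM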
thrombin 1536 – blocks human thrombin protease activity; P00734; alpha-thrombin, Boc-VPR-AMC fluorogenic substrate cleavage; inhibition, % at 5 µM; 220,000 tested, 0.26% active; AID 1046;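 active = inhibition at or above 40%; inactive = inhibition below 40%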
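Material: human alpha-thrombin enzyme / Medium: pH 7.5 Tris (50 mM) with NaCl 150 mM, Tween 20 0.05% / Compound: single-point dosing at 5 µM, 0.2% DMSO / Incubation: enzyme reaction carried out at room temperature / Detection: AMC fluorescence, 355/460 nm / Read-out basis: percent inhibition scaled between no-compound controls and no-enzyme blanks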
Numbers stand for hits; . = inactive; / = no result shown.

SMILES | Furin inh | KLK5 inh | FXIIa inh | FXIa inh 1536 | PERK inh | thrombin 1536
Cc1ccc(C(=O)N/C(=C/c2ccc(-c3cccc([N+](=O)[O-])c3)o2)C(=O)NC(C)(C)C)cc1 | . | . | 43 | . | . | .
C=CCOc1ccc(/C(O)=C2\C(=O)C(=O)N(CCCOC)C2c2ccncc2)cc1 (stereo not given) | . | . | . | . | . | 41
COC(=O)CSc1nc2cc(OC)ccc2n1C | . | . | . | . | . | .
O=C(CNC(=O)c1cnccc1C(F)(F)F)c1cccc(Cl)c1 | . | . | . | . | . | .
CCOc1cc(NC(=S)NCCCN2CCOCC2)c(OCC)cc1NC(=O)c1ccccc1 | . | / | . | . | . | .
O=S(=O)(c1ccccc1)N1CCN(c2nnnn2-c2ccccc2)CC1 | . | 63 | . | . | . | .
Cc1ccc(-n2cc(C(=O)O)c(=O)cc2C)c(C)c1 | . | . | . | . | . | .
O=C(Nc1cccc(-c2nnc(-c3ccco3)o2)c1)C(c1ccccc1)c1ccccc1 | . | . | . | . | . | .
CCCCc1nc2ccccc2c(NC(=O)CNC(C)(C)C)c1CCC | . | . | . | . | . | 42
Cc1ccc(CNC(=O)/C=C/c2c(Cl)cccc2Cl)cc1 | . | . | . | . | . | .
CCOC(=O)C1(C)C=C(Nc2cccc(OC)c2)C(=O)N1c1ccccc1 (stereo not given) | . | 44 | . | . | . | .
COc1ccc(N2CCN(C(CNC(=O)C(=O)NCc3cccs3)c3ccco3)CC2)cc1 (stereo not given) | . | . | . | . | . | .
C/C(=C/C(=O)O)C(=O)Nc1cccc(C(F)(F)F)c1 | . | . | . | . | . | .
CC(=O)c1ccc(N2CCN(S(=O)(=O)c3cccc(S(=O)(=O)N4CCOCC4)c3)CC2)cc1 | . | 90 | 47 | . | . | .
CC1=C(C(=O)Nc2ccc(C)cc2)C(c2ccc(C)o2)C2=C(CC(C)(C)CC2=O)N1 (stereo not given) | . | . | 45 | . | . | .
Nc1ccn(Cc2ccc(F)cc2)n1 | . | . | . | . | . | .
CCc1ccc(NC(=O)c2ccc3ncsc3c2)cc1 | . | 40 | . | . | . | .
CCN(CC)C(=O)c1sc(N2C(=O)Nc3ccccc3N2O)c(C(=O)OC)c1C | . | . | . | . | . | .
COc1ccccc1C(=O)n1nc(-c2cccnc2)nc1N | . | 61 | 85 | . | . | /
NS(=O)(=O)c1ccc(N=Nc2c(O)ccc3ccccc23)cc1 | . | . | . | . | . | .
CCOc1ccc(CCNC(=O)c2cccc(N3CCCC3=O)c2)cc1OCC | . | . | . | . | . | .
O=C(CCCc1c[nH]c2ccccc12)Nc1ccc2ccccc2c1 | . | . | . | . | . | .
CCCCCOc1ccc(Cn2ccnc2)cc1[N+](=O)[O-] | . | . | . | . | . | .
CN=C1SC(CC(=O)Nc2c(C)cccc2C)C(=O)N1/N=C/c1cccs1 (stereo not given) | . | . | . | . | . | .
CC(C)CCNC(=O)NC(=O)CSc1nnc(-c2ccccc2F)n1N | . | 76 | . | . | . | .
SMILES | Furin inh | KLK5 inh | FXIIa inh | FXIa inh 1536 | PERK inh | thrombin 1536
CCOC(=O)CN(c1cccc(C(C)=O)c1)S(C)(=O)=O | . | 44.0 | . | . | . | .
NS(=O)(=O)c1ccc(NNC(=O)c2sccc2Cl)cc1 | . | . | 41 | . | . | .
CCOc1ccc(N2CC(C(=O)NC3=NCCS3)CC2=O)cc1 (stereo not given) | . | . | . | . | . | .
COc1ccc(CCn2c(=O)[nH]c3cc(C(=O)NCCc4ccccc4)ccc3c2=O)cc1OC | . | . | . | . | 3.0 | .
COc1ccc(-c2noc(-c3cccs3)n2)cc1OC | . | . | . | . | . | .
COc1ccc(C(=O)NNC(=O)c2snnc2C)cc1 | . | . | . | . | . | .
CCn1c(SCC(=O)Nc2nccs2)nnc1-c1ccccc1 | . | 40.7 | . | . | . | .
COC(=O)c1cccc(NC(=S)Nc2cc(Cl)ccc2OC)c1 | . | / | . | . | . | .
COc1ccc(CN(CC2CCCO2)C(=O)c2cc3sccc3n2C)c(OC)c1 (stereo not given) | . | . | . | . | . | .
CCCCOc1ccc(Cc2n[nH]c(=S)n2N)cc1 | . | . | . | . | . | .
c1ccc2c(c1)C(=Nn1cnnc1)c1ccccc1-2 | 26.3 | . | . | . | . | .
COc1cc(S(=O)(=O)Nc2ncccc2C)c(OC)cc1Cl | 28.5 | . | . | . | . | .

Bioassay records (PubChem)
